According to ChEMBL document CHEMBL3525900, “Pharmacokinetics, distribution, and metabolism of [14C]sunitinib in rats, monkeys, and humans” (Drug Metab Dispos, 2012):

Tests used:
Rattus norvegicus [1] = experiment: Cmax in female Sprague-Dawley rat plasma treated with [14C]sunitinib at 15 mg/kg, po administered as single dose by LC/MS/MS analysis; assay type: ADME, organism-based; parameters: dose 15 mg/kg, dosed compound name [14C]Sunitinib, route oral; conditions: in vivo
Procedure, shortened: (§1)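 Single dose of [14C]sunitinib L-malate as free base, 50 µCi/kg. IV dose was 5 mg/kg by tail vein in 5 females. Oral dose was 15 mg/kg by gavage in 3 females and 3 males. Total radioactivity was by scintillation counting. […] Cmax was read from raw data, t½ by log-linear regression, AUC by linear trapezoidal rule.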

Rattus norvegicus [2] = experiment: Tmax in female Sprague-Dawley rat plasma treated with [14C]sunitinib at 5 mg/kg, iv administered as single dose by LC/MS/MS analysis; assay type: ADME, organism-based; parameters: dose 5 mg/kg, dosed compound name [14C]Sunitinib, route intravenous; conditions: in vivo
Rattus norvegicus [3] = experiment: Cmax in male Sprague-Dawley rat plasma treated with [14C]sunitinib at 15 mg/kg, po administered as single dose by LC/MS/MS analysis; assay type: ADME, organism-based; parameters: dose 15 mg/kg, dosed compound name [14C]Sunitinib, route oral; conditions: in vivo; procedure, shortened: as §1
Rattus norvegicus [4] = experiment: AUC (0 to infinity) in female Sprague-Dawley rat plasma treated with [14C]sunitinib at 15 mg/kg, po administered as single dose by LC/MS/MS analysis; assay type: ADME, organism-based; parameters: time infinity, dose 15 mg/kg, dosed compound name [14C]Sunitinib, route oral; conditions: in vivo; procedure, shortened: as §1
[5] = Retention time of compound by LC/MS/MS analysis; assay type: physicochemical; parameters: dosed compound name [14C]Sunitinib
Cynomolgus monkey [6] = experiment: Tmax in female cynomolgus monkey plasma treated with [14C]sunitinib at 6 mg/kg, po administered as single dose by LC/MS/MS analysis; assay type: ADME, organism-based, Macaca fascicularis; parameters: dose 6 mg/kg, dosed compound name [14C]Sunitinib, route oral; conditions: in vivo
Cynomolgus monkey [7] = experiment: Cmax in male cynomolgus monkey plasma treated with [14C]sunitinib at 6 mg/kg, po administered as single dose by LC/MS/MS analysis; assay type: ADME, organism-based, Macaca fascicularis; parameters: dose 6 mg/kg, dosed compound name [14C]Sunitinib, route oral; conditions: in vivo
Procedure, shortened: (§2)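 Cynomolgus monkeys of both sexes received one oral gavage of [14C]sunitinib L-malate at 6 mg/kg (37 µCi/kg). Femoral-vein blood was taken into heparin from 0.5 to 336 h. Plasma was kept cold and protected from light, then stored at -80 °C. Total radioactivity was by scintillation counting and sunitinib by methanol-extraction LC-MS-MS. Cmax was from raw data, t½ from the log-linear terminal slope, AUC(0-∞) by linear trapezoidal rule.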

[8] = Drug excretion in feces of human treated with [14C]sunitinib at 50 mg, po administered as single dose by liquid scintillation counting; conditions: in vivo
Rattus norvegicus [9] = experiment: Tmax in male Sprague-Dawley rat plasma treated with [14C]sunitinib at 15 mg/kg, po administered as single dose by LC/MS/MS analysis; assay type: ADME, organism-based; parameters: dose 15 mg/kg, dosed compound name [14C]Sunitinib, route oral; conditions: in vivo
Rattus norvegicus [10] = experiment: AUC (0 to infinity) in male Sprague-Dawley rat plasma treated with [14C]sunitinib at 15 mg/kg, po administered as single dose by LC/MS/MS analysis; assay type: ADME, organism-based; parameters: time infinity, dose 15 mg/kg, dosed compound name [14C]Sunitinib, route oral; conditions: in vivo; procedure, shortened: as §1
Rattus norvegicus [11] = experiment: Tmax in female Sprague-Dawley rat plasma treated with [14C]sunitinib at 15 mg/kg, po administered as single dose by LC/MS/MS analysis; assay type: ADME, organism-based; parameters: dose 15 mg/kg, dosed compound name [14C]Sunitinib, route oral; conditions: in vivo
Rattus norvegicus [12] = experiment: Cmax in female Sprague-Dawley rat plasma treated with [14C]sunitinib at 5 mg/kg, iv administered as single dose by LC/MS/MS analysis; assay type: ADME, organism-based; parameters: dose 5 mg/kg, dosed compound name [14C]Sunitinib, route intravenous; conditions: in vivo; procedure, shortened: as §1
Rattus norvegicus [13] = experiment: Apparent terminal half life in female Sprague-Dawley rat plasma treated with [14C]sunitinib at 15 mg/kg, po administered as single dose by LC/MS/MS analysis; assay type: ADME, organism-based; parameters: dose 15 mg/kg, dosed compound name [14C]Sunitinib, route oral; conditions: in vivo; procedure, shortened: as §1
Cynomolgus monkey [14] = experiment: Tmax in male cynomolgus monkey plasma treated with [14C]sunitinib at 6 mg/kg, po administered as single dose by LC/MS/MS analysis; assay type: ADME, organism-based, Macaca fascicularis; parameters: dose 6 mg/kg, dosed compound name [14C]Sunitinib, route oral; conditions: in vivo
[15] = Drug excretion in urine of male Sprague-Dawley rat treated with [14C]sunitinib at 15 mg/kg, po administered as single dose by liquid scintillation counting; assay type: ADME, organism-based; parameters: dose 15 mg/kg, dosed compound name [14C]Sunitinib, route oral; conditions: in vivo
Procedure, shortened: (§3)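 Female and male rats given one oral gavage dose, 15 mg/kg free base equivalents (50 µCi/kg). Urine and feces collected on dry ice, protected from light, over 0-4, 4-8 and 8-24 h, then daily to 72 h. Urine aliquots counted by liquid scintillation; homogenized feces combusted in oxygen before counting. Counts 5 min, external quench correction.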

Cynomolgus monkey [16] = experiment: Cmax in female cynomolgus monkey plasma treated with [14C]sunitinib at 6 mg/kg, po administered as single dose by LC/MS/MS analysis; assay type: ADME, organism-based, Macaca fascicularis; parameters: dose 6 mg/kg, dosed compound name [14C]Sunitinib, route oral; conditions: in vivo; procedure, shortened: as §2
[17] = Drug excretion in feces of female Sprague-Dawley rat treated with [14C]sunitinib at 15 mg/kg, po administered as single dose by liquid scintillation counting; assay type: ADME, organism-based; parameters: dose 15 mg/kg, dosed compound name [14C]Sunitinib, route oral; conditions: in vivo; procedure, shortened: as §3
Homo sapiens [18] = experiment: AUC (0 to infinity) in human plasma treated with [14C]sunitinib at 50 mg, po administered as single dose by LC/MS/MS analysis; assay type: ADME, organism-based; parameters: dose 50 mg, time infinity, route oral, dosed compound name [14C]Sunitinib; conditions: in vivo
Procedure, shortened: (§4)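 Open-label phase I study in 8 subjects given one 50 mg oral dose of [14C]sunitinib (100 µCi). Plasma total radioactivity was counted by scintillation on triplicate 0.25 mL aliquots. Sunitinib was quantified by LC-MS-MS. Noncompartmental analysis: Cmax read directly, terminal t½ = ln(2)/slope of the log-concentration regression, AUC by linear trapezoidal rule to the last detectable concentration.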

Homo sapiens [19] = experiment: Tmax in human plasma treated with [14C]sunitinib at 50 mg, po administered as single dose by LC/MS/MS analysis; assay type: ADME, organism-based; parameters: dosed compound name [14C]Sunitinib; conditions: in vivo
Homo sapiens [20] = experiment: Cmax in human plasma treated with [14C]sunitinib at 50 mg, po administered as single dose by LC/MS/MS analysis; assay type: ADME, organism-based; parameters: dose 50 mg, route oral, dosed compound name [14C]Sunitinib; conditions: in vivo; procedure, shortened: as §4
Cynomolgus monkey [21] = experiment: AUC (0 to infinity) in female cynomolgus monkey plasma treated with [14C]sunitinib at 6 mg/kg, po administered as single dose by LC/MS/MS analysis; assay type: ADME, organism-based, Macaca fascicularis; parameters: time infinity, dose 6 mg/kg, dosed compound name [14C]Sunitinib, route oral; conditions: in vivo; procedure, shortened: as §2
[22] = Drug excretion in urine of female Sprague-Dawley rat treated with [14C]sunitinib at 5 mg/kg, iv administered as single dose by liquid scintillation counting; assay type: ADME, organism-based; parameters: dose 5 mg/kg, dosed compound name [14C]Sunitinib, route intravenous; conditions: in vivo
Procedure, shortened: (§5)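 Five female rats given a single tail-vein bolus of [14C]sunitinib L-malate, 5 mg/kg free base equivalents (50 µCi/kg). Urine and feces collected over 0-72 h into dry-ice cooled containers. Urine counted directly by liquid scintillation; feces homogenized and combusted in oxygen before counting. Expired air also monitored.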

[23] = Drug excretion in urine of male cynomolgus monkey treated with [14C]sunitinib at 6 mg/kg, po administered as single dose by liquid scintillation counting; assay type: ADME, organism-based, Macaca fascicularis; parameters: dose 6 mg/kg, dosed compound name [14C]Sunitinib, route oral; conditions: in vivo
Procedure, shortened: (§6)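 Cynomolgus monkeys given one oral gavage dose of [14C]sunitinib L-malate, 6 mg/kg (37 µCi/kg). Urine collected at 0-4, 4-8 and 8-24 h, feces at 0-8 and 8-24 h, then both daily to 14 days; samples stored at -80 °C. Duplicate urine aliquots counted by liquid scintillation; homogenized feces combusted before counting.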

[24] = Drug excretion in urine of female Sprague-Dawley rat treated with [14C]sunitinib at 15 mg/kg, po administered as single dose by liquid scintillation counting; assay type: ADME, organism-based; parameters: dose 15 mg/kg, dosed compound name [14C]Sunitinib, route oral; conditions: in vivo; procedure, shortened: as §3
Rattus norvegicus [25] = experiment: Apparent terminal half life in female Sprague-Dawley rat plasma treated with [14C]sunitinib at 5 mg/kg, iv administered as single dose by LC/MS/MS analysis; assay type: ADME, organism-based; parameters: dose 5 mg/kg, dosed compound name [14C]Sunitinib, route intravenous; conditions: in vivo; procedure, shortened: as §1
[26] = Drug excretion in feces of male Sprague-Dawley rat treated with [14C]sunitinib at 15 mg/kg, po administered as single dose by liquid scintillation counting; assay type: ADME, organism-based; parameters: dose 15 mg/kg, dosed compound name [14C]Sunitinib, route oral; conditions: in vivo; procedure, shortened: as §3
[27] = Drug excretion in feces of female Sprague-Dawley rat treated with [14C]sunitinib at 5 mg/kg, iv administered as single dose by liquid scintillation counting; assay type: ADME, organism-based; parameters: dose 5 mg/kg, dosed compound name [14C]Sunitinib, route intravenous; conditions: in vivo; procedure, shortened: as §5
Cynomolgus monkey [28] = experiment: Terminal half life in male cynomolgus monkey plasma treated with [14C]sunitinib at 6 mg/kg, po administered as single dose by LC/MS/MS analysis; assay type: ADME, organism-based, Macaca fascicularis; parameters: dose 6 mg/kg, dosed compound name [14C]Sunitinib, route oral; conditions: in vivo
[29] = Drug excretion in urine of human treated with [14C]sunitinib at 50 mg, po administered as single dose by liquid scintillation counting; conditions: in vivo
Rattus norvegicus [30] = experiment: AUC (0 to infinity) in female Sprague-Dawley rat plasma treated with [14C]sunitinib at 5 mg/kg, iv administered as single dose by LC/MS/MS analysis; assay type: ADME, organism-based; parameters: time infinity, dose 5 mg/kg, dosed compound name [14C]Sunitinib, route intravenous; conditions: in vivo; procedure, shortened: as §1
Rattus norvegicus [31] = experiment: Apparent terminal half life in male Sprague-Dawley rat plasma treated with [14C]sunitinib at 15 mg/kg, po administered as single dose by LC/MS/MS analysis; assay type: ADME, organism-based; parameters: dose 15 mg/kg, dosed compound name [14C]Sunitinib, route oral; conditions: in vivo; procedure, shortened: as §1
Homo sapiens [32] = experiment: Terminal half life in human plasma treated with [14C]sunitinib at 50 mg, po administered as single dose by LC/MS/MS analysis; assay type: ADME, organism-based; parameters: dosed compound name [14C]Sunitinib; conditions: in vivo
Cynomolgus monkey [33] = experiment: Terminal half life in female cynomolgus monkey plasma treated with [14C]sunitinib at 6 mg/kg, po administered as single dose by LC/MS/MS analysis; assay type: ADME, organism-based, Macaca fascicularis; parameters: dose 6 mg/kg, dosed compound name [14C]Sunitinib, route oral; conditions: in vivo
[34] = Drug excretion in urine of female cynomolgus monkey treated with [14C]sunitinib at 6 mg/kg, po administered as single dose by liquid scintillation counting; assay type: ADME, organism-based, Macaca fascicularis; parameters: dose 6 mg/kg, dosed compound name [14C]Sunitinib, route oral; conditions: in vivo; procedure, shortened: as §6
Cynomolgus monkey [35] = experiment: AUC (0 to infinity) in male cynomolgus monkey plasma treated with [14C]sunitinib at 6 mg/kg, po administered as single dose by LC/MS/MS analysis; assay type: ADME, organism-based, Macaca fascicularis; parameters: time infinity, dose 6 mg/kg, dosed compound name [14C]Sunitinib, route oral; conditions: in vivo; procedure, shortened: as §2

Cmax (Rattus norvegicus [1]): 1412 ng/mL
Tmax (Rattus norvegicus [2]): 3 h
Cmax (Rattus norvegicus [3]): 4561 ng/mL
AUC (Rattus norvegicus [4]): 37225 ng·h/mL
Retention_time [5]: 2.5 min
Tmax (Cynomolgus monkey [6]): 7 h
Cmax (Cynomolgus monkey [7]): 67 ng/mL
Compound recovery [8]: 25%
Tmax (Rattus norvegicus [9]): 6 h
AUC (Rattus norvegicus [10]): 68854 ng·h/mL
Tmax (Rattus norvegicus [11]): 7 h
Cmax (Rattus norvegicus [12]): 450 ng/mL
t1/2 lambda z (Rattus norvegicus [13]): 9 h
Tmax (Cynomolgus monkey [14]): 8 h
Compound recovery [15]: 1.7%
Cmax (Cynomolgus monkey [16]): 54 ng/mL
Compound recovery [17]: 32.1%
AUC (Homo sapiens [18]): 592.6 ng·h/mL
Tmax (Homo sapiens [19]): 6.7 h
Cmax (Homo sapiens [20]): 6.2 ng/mL
AUC (Cynomolgus monkey [21]): 1272 ng·h/mL
Compound recovery [22]: 0.5%
Compound recovery [23]: 1.1%
Compound recovery [24]: 1.4%
t1/2 lambda z (Rattus norvegicus [25]): 8.4 h
Compound recovery [26]: 21%
Compound recovery [27]: 18.5%
beta t1/2 (Cynomolgus monkey [28]): 19 h
Compound recovery [29]: 6.9%
AUC (Rattus norvegicus [30]): 6724 ng·h/mL
t1/2 lambda z (Rattus norvegicus [31]): 7.1 h
beta t1/2 (Homo sapiens [32]): 93.2 h
beta t1/2 (Cynomolgus monkey [33]): 19 h
Compound recovery [34]: 1.4%
AUC (Cynomolgus monkey [35]): 1383 ng·h/mL
SMILES: CCNCCNC(=O)c1c(C)[nH]c(/C=C2\C(=O)Nc3ccc(F)cc32)c1C
